# Screens deposited in PubChem BioAssay by several laboratories.
# GalR3 antag – blocks the human galanin receptor 3; HEK293 GalR3-CNG cAMP membrane potential fluorescence; galR3 body fused to GalR1 C-terminus; inhibition, % at 3 µM; hit rate 0.44% among 360,000;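 active = inhibition above the screen-wide average plus 3 SD, cut at about 13% in these data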;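 also: forskolin and galanin both at EC90 stimulate the cells; cAMP rise reported by CNG channel membrane potential dye signal; 0% = forskolin plus galanin with DMSO and 100% = forskolin alone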
# PG9 Ab binder – small molecules binding HIV-1 gp120 antibody PG9. TR-FRET gp120-PG9 antibody binding. inhibition, % at 6.7 µM. hit rate 0.43% among 360,000. AID 624416; in the data active = inhibition above about 8.5%
# NR2E3 ag-1 – activates human photoreceptor nuclear receptor NR2E3; AID 2300; inhibition of corepressor binding, % at 4.78 µM; Q9Y5X4; GST-NR2E3/biotin-RetCOR TR-FRET, 1536-well; hit rate 0.12% among 320,000;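 active = percent inhibition above the cutoff of mean plus 3 SD of all tested compounds, set per screening campaign, cut at about 20% in these data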;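 also: 0% = DMSO wells and 100% = biotin wells as full block of FRET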
#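 System: GST-tagged NR2E3 plus biotinylated RetCOR corepressor; Buffer or medium: pH 7.5 Tris-based buffer; Probe or stimulus: RetCOR corepressor, biotinylated, 7 nM; Doses: compound at 4.8 µM, single dose; Schedule: 5 h incubation at 4 °C; Technique: time-resolved FRET; Evaluation: percent inhibition of TR-FRET ratio; Replication: one well per compound, singlicate testing.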
# Rev-erbA mod – Rev-erb alpha (human) modulation; hit rate 0.79% among 370,000; activity, % at 10 µM; P20393; Rev-erbα–FITC-DNA binding, fluorescence polarization, 90 min;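 active = activity above about 14%, limit read from the data; passing the limit was not always enough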;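 also: 0% = DMSO wells with 35 nM protein and 100% = DMSO wells with 750 nM protein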
# Target sequence (P20393 whole entry, looked up): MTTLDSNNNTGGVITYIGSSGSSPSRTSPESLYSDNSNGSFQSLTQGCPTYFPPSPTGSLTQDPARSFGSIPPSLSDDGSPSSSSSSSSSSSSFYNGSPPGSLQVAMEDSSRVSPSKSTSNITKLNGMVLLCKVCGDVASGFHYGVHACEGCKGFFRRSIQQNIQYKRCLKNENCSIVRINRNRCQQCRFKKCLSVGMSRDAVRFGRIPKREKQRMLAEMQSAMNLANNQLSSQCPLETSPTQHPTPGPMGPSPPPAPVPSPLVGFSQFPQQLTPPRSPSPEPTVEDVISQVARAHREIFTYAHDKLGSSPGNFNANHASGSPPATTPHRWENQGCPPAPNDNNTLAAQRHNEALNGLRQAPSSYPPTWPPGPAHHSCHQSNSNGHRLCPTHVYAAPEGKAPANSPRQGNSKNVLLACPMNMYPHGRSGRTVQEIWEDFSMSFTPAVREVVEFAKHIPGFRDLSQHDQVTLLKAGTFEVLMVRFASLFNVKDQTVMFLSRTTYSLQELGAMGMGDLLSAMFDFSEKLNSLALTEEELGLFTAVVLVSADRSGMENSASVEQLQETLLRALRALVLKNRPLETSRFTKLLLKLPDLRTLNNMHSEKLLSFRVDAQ
# NR2E3 ag-2 – human photoreceptor-specific nuclear receptor agonism. inhibition of corepressor binding, % at 3.98 µM. CHO-S Gal4-NCOR/VP16-NR2E3 two-hybrid, luciferase. hit rate 0.35% among 360,000. Q9Y5X4;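 active = inhibition above the mean of all tested compounds plus 3 SD, cut at about 70% in these data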;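 also: 0% = DMSO with NR2E3 transfected cells and 100% = cells lacking NR2E3 construct; higher means lower luciferase signal from less NR2E3 corepressor binding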
# PG9 binder conf – PG9 antibody binding, confirmed | shares compounds with PG9 Ab binder | TR-FRET PG9 antibody binding, biochemical | inhibition, % at 6.7 µM | hit rate 90% among 1,500 | AID 651571; in the data active = inhibition above about 9%
# PGV04 Ab binding – PGV04 control antibody binding, counter-screen. inhibition, % at 6.7 µM. shares compounds with PG9 Ab binder. AID 651604. hit rate 95% among 1,500. TR-FRET PGV04 antibody-gp120 binding, biochemical; in the data active = inhibition above about 9.5%
# PG9 binder DR – small molecules binding HIV-1 gp120 antibody PG9; IC50, µM; TR-FRET PG9 antibody-gp120 binding inhibition; shares compounds with PG9 Ab binder; 95 tested, under 10 active; AID 651848; in the data active = IC50 below about 10 µM
# PGV04 binding DR – counter-screen for PG9 binders: binding to control antibody PGV04; shares compounds with PG9 Ab binder; TR-FRET binding to control antibody PGV04; IC50, µM; hit rate 20% among 95; AID 651937
# PG126 binding DR – counter-screen for PG9 binders: binding to control antibody PG126. hit rate 20% among 95. TR-FRET binding to antibody PG126, counterscreen. shares compounds with PG9 Ab binder. IC50, µM. AID 651939
# NR1D1 mod conf – confirmation of modulators of human Rev-erb alpha DNA binding; shares compounds with Rev-erbA mod; Rev-erb alpha FITC-DNA binding, fluorescence polarization, 90 min; activation, % at 25 µM; hit rate 61% among 3,000; AID 1259319;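 active = activation at or above a set limit, or at least 3 SD above the negative control mean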;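 also: 0% = 35 nM protein with DMSO and 100% = 750 nM protein high control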
# RORg DNA counter – counter-screen for Rev-erb alpha modulators: RORgamma DNA binding; purified RORgamma protein-FITC-DNA binding, fluorescence polarization; AID 1259320; hit rate 8% among 910; shares compounds with Rev-erbA mod; IC50, µM;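 active = Compounds whose fitted half-maximal concentration for disrupting protein-DNA binding is below 10 micromolar; the record names Rev-erb in its text, so the target is in doubt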
# An asterisk follows results filed as active; i = inactive; · = no result shown. Shown are actives, neighbours in structure and some others; about 1.8% of the full set was active somewhere. Rule as the data show it, unless noted: active = IC50 below about 9 µM; inactive = the rest.
SMILES,GalR3 antag,PG9 Ab binder,NR2E3 ag-1,Rev-erbA mod,NR2E3 ag-2,PG9 binder conf,PGV04 Ab binding,NR1D1 mod conf,others
O=C(CCCCCn1c(=S)[nH]c2cc3c(cc2c1=O)OCO3)N1CCN(Cc2ccccc2)CC1,-1,4,2,17,0,·,·,·,
COc1ccc(-c2c(Sc3ccccc3)c3cc(-c4ccc5c(c4)OCO5)ccc3n2C)cc1,2,37*,·,20*,-28,88*,57*,-34,PG9 binder DR=2.9*;PGV04 binding DR=2.1*;PG126 binding DR=2.1*
Nn1c(SCC(=O)Nc2ccc(OCc3ccccc3)cc2)nnc1-c1cc(-c2ccc(Cl)cc2)n[nH]1,·,·,·,-4,·,·,·,·,
CC(=O)Nc1ccc(C(=O)CSc2cc(C)c3cccc(C)c3n2)cc1,-1,17*,1,37*,-12,23*,48*,30*,
Cc1cc(-n2c(SCC(=O)NCc3cccs3)nc3n[nH]c(C)c3c2=N)ccc1Cl,-7,38*,0,43*,19,33*,44*,28*,
Cc1cc(Br)ccc1OCCCN1CCC(C(O)(c2ccccc2)c2ccccc2)CC1,·,·,·,6,·,·,·,·,
CCn1c(SCC(=O)Nc2ccc(S(=O)(=O)Nc3cc(C)nc(C)n3)cc2)nc2sc(C)c(C)c2c1=O,·,·,·,-8,·,·,·,·,
O=C(OC12CCCN(C1)/C(=C/c1ccncc1)C2)c1ccccc1 (centres undefined),·,·,·,3,·,·,·,·,
COc1ccc(CCNC(=O)CNC(=O)c2nn(-c3ccc(OC)c(OC)c3)c(=O)c3ccccc23)cc1OC,-1,1,-3,-2,-2,·,·,·,
CCN(C(=O)COC(=O)c1cc(-c2ccccc2)nc2ccc(Br)cc12)C1CCS(=O)(=O)C1 (centres undefined),-3,12*,12,42*,9,23*,32*,43*,
COc1ccc(-n2nc(C(=O)NCC(=O)Nc3cccc(Cl)c3)c3ccccc3c2=O)cc1OC,-11,39*,1,289*,-18,35*,66*,273*,RORg DNA counter=>40
Cc1ccc(Cn2nnc3c2-c2cc(F)ccc2S(=O)(=O)N(C(C)(C)C)C3)cc1,·,·,·,4,·,·,·,·,
Cc1cc(NC(=O)CSc2ccc3nnc(-c4ccc(Cl)cc4)n3n2)no1,-4,0,3,-4,-8,·,·,·,
Cc1ccc(-n2c(SCC(=O)NCc3ccco3)nc3sc(C)c(C)c3c2=O)cc1,-3,30*,15,67*,7,29*,42*,63*,
CC(Oc1ccc(Cl)cc1)C(=O)/C=C/N(C)C (centres undefined),-5,0,3,-2,6,·,·,·,
COc1ccc(-n2nc(C(=O)NCC(=O)Nc3ccc(F)cc3)c3ccccc3c2=O)cc1,-6,11*,5,39*,-10,17*,25*,8,
N#Cc1c(N)nc(N2CCCC2)c(C#N)c1-c1ccc(Cl)cc1,-5,25*,1,146*,-8,19*,28*,106*,RORg DNA counter=>40
Cc1cccc(NC(=O)CSc2nc(C)c(CC(=O)c3ccc(Br)cc3)c(C)c2C#N)c1C,-4,9.2*,8,82*,-31,21*,30*,31*,
Cc1ccc(C(=O)Nc2nc3ccc(S(C)(=O)=O)cc3s2)cc1C,-8,21*,0,26*,-7,32*,51*,21*,
COc1ccc(NC(=O)COC(=O)c2ccc3c(c2)OCO3)c(OC)c1,-4,22*,·,175*,-25,33*,29*,180*,PG9 binder DR=>67;PGV04 binding DR=i;PG126 binding DR=i;RORg DNA counter=>40
